Measured values taken from ChEMBL document CHEMBL3774303, “Discovery of novel pyrrolo[2,3-b]pyridine derivatives bearing 1,2,3-triazole moiety as c-Met kinase inhibitors” (Bioorg Med Chem Lett, 2016).

What was measured:
[1] = target: Hepatocyte growth factor receptor (Homo sapiens, UniProt P08581); test: Inhibition of cMet (unknown origin) using poly (Glu, Tyr) 4:1 as substrate after 30 mins by HTRF assay
HT-29 = test: Cytotoxicity against human HT-29 cells assessed as reduction in cell growth after 72 hrs by MTT assay; details: HT-29, 72 h
A549 = test: Cytotoxicity against human A549 cells assessed as reduction in cell growth after 72 hrs by MTT assay; details: A549, 72 h
MCF7 = test: Cytotoxicity against human MCF7 cells assessed as reduction in cell growth after 72 hrs by MTT assay; type: functional, cell-based; details: MCF7, 72 h
In short: (§1)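 Cells grown in MEM with 10% FBS were seeded at about 4 × 10³ cells/well and held 24 h at 37 °C in 5% CO₂. Compounds were then added and cells cultured 72 h. IC50 is the average of triplicate determinations.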

[2] = Cytotoxicity against human PC3 cells assessed as reduction in cell growth after 72 hrs by MTT assay; type: functional, cell-based; details: PC-3, 72 h; in short: as §1
[3] = target: T1, Receptor-type tyrosine-protein kinase FLT3 (Homo sapiens, UniProt P36888); test: Inhibition of FLT3 (unknown origin) using poly (Glu, Tyr) 4:1 as substrate after 30 mins by HTRF assay
T1 sequence (P36888 whole entry): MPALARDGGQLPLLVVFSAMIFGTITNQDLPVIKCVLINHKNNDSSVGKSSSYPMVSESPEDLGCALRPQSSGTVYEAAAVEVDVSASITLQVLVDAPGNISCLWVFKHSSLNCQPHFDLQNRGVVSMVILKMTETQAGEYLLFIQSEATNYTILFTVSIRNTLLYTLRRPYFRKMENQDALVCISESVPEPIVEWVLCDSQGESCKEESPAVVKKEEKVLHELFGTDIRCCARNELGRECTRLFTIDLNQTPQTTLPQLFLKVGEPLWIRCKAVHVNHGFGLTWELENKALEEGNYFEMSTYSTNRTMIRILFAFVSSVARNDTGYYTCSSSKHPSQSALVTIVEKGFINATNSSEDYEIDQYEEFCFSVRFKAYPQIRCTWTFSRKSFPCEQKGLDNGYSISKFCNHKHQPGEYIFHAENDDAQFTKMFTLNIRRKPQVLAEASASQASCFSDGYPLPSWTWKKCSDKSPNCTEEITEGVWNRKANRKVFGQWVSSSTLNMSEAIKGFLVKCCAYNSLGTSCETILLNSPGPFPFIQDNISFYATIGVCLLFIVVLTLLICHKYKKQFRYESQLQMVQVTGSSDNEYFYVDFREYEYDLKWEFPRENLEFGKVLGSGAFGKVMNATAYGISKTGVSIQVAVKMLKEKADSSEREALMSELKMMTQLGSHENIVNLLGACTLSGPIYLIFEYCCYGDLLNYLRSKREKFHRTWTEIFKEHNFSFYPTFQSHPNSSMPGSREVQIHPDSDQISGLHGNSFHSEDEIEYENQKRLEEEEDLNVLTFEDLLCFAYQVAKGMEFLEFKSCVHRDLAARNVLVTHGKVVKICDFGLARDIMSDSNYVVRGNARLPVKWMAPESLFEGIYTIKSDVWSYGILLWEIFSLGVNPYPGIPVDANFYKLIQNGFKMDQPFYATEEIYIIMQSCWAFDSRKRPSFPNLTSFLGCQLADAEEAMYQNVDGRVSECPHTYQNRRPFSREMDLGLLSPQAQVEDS
In short: (§2)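 HTRF tyrosine-kinase assay with purified enzyme on preloaded poly(Glu,Tyr) 4:1 substrate (20 μg/mL). ATP was added from a 10 mM solution in HEPES buffer (50 mM, pH 7.0, with Mg²⁺, Mn²⁺, DTT, 0.1% NaN₃), and compounds in 1% DMSO.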

[4] = target: Platelet-derived growth factor receptor beta (Homo sapiens, UniProt P09619); test: Inhibition of PDGFRbeta (unknown origin) using poly (Glu, Tyr) 4:1 as substrate after 30 mins by HTRF assay; in short: as §2
[5] = target: Vascular endothelial growth factor receptor 2 (Homo sapiens, UniProt P35968); test: Inhibition of KDR (unknown origin) using poly (Glu, Tyr) 4:1 as substrate after 30 mins by HTRF assay; in short: as §2
[6] = target: Mast/stem cell growth factor receptor Kit (Homo sapiens, UniProt P10721); test: Inhibition of cKit (unknown origin) using poly (Glu, Tyr) 4:1 as substrate after 30 mins by HTRF assay; in short: as §2
Sequence of Mast/stem cell growth factor receptor Kit (P10721 whole entry): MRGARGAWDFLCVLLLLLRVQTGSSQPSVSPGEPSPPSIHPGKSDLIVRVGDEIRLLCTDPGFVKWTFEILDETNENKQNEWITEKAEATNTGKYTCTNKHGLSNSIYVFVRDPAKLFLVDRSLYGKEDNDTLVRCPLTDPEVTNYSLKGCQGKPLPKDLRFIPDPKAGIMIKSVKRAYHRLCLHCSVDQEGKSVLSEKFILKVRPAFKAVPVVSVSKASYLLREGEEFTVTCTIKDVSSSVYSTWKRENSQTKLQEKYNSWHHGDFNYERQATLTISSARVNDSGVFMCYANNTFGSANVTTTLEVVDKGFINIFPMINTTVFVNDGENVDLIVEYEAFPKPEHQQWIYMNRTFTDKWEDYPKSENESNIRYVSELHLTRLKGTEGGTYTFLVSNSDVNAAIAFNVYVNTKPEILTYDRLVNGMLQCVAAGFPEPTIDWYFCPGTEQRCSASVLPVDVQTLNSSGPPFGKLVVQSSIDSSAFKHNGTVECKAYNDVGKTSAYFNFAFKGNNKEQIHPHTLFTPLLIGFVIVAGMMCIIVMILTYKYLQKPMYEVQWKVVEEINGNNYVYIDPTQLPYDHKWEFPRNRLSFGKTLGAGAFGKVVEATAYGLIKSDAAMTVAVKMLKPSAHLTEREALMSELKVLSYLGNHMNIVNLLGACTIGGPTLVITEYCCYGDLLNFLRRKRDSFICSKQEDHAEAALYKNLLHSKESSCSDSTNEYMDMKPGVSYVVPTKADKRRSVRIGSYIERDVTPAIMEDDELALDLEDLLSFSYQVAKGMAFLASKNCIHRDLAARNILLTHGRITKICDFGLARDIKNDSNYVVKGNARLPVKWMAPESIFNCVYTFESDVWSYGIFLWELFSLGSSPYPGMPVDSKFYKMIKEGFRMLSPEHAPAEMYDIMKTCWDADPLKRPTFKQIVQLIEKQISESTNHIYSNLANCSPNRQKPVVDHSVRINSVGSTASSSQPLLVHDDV

Sequence of Vascular endothelial growth factor receptor 2 (P35968 whole entry): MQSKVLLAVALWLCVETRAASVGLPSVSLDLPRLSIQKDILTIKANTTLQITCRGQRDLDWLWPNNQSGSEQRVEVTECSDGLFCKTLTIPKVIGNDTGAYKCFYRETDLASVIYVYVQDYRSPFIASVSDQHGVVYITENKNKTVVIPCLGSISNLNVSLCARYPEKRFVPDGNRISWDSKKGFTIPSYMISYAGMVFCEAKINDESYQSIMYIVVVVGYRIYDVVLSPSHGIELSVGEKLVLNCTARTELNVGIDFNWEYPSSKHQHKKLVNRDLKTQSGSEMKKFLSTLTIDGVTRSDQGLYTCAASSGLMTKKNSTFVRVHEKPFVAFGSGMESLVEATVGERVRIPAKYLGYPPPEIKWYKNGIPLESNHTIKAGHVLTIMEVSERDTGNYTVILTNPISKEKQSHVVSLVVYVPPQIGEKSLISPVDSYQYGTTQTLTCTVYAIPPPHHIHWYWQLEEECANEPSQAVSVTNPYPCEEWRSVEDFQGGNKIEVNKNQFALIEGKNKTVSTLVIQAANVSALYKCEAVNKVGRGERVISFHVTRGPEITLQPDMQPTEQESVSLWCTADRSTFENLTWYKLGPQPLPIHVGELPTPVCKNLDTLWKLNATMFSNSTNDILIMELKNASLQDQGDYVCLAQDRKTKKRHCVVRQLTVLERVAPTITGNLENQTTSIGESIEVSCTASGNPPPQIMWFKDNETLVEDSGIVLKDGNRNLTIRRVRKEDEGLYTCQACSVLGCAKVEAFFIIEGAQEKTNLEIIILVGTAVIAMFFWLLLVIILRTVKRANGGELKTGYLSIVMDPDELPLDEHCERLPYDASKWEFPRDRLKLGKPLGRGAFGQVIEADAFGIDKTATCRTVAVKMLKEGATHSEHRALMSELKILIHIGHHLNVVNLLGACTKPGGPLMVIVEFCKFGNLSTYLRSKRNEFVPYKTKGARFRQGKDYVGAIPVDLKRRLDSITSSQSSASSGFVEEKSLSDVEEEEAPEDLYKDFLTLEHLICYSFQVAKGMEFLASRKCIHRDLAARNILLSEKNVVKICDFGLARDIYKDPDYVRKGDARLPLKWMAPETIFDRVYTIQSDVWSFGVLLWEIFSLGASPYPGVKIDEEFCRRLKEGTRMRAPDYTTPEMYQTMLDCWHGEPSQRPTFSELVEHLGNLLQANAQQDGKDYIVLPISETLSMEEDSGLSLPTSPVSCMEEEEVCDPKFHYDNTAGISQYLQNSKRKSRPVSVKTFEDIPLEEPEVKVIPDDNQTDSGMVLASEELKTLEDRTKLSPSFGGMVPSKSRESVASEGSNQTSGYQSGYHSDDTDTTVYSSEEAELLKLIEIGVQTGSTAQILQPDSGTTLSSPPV
Sequence of Platelet-derived growth factor receptor beta (P09619 whole entry): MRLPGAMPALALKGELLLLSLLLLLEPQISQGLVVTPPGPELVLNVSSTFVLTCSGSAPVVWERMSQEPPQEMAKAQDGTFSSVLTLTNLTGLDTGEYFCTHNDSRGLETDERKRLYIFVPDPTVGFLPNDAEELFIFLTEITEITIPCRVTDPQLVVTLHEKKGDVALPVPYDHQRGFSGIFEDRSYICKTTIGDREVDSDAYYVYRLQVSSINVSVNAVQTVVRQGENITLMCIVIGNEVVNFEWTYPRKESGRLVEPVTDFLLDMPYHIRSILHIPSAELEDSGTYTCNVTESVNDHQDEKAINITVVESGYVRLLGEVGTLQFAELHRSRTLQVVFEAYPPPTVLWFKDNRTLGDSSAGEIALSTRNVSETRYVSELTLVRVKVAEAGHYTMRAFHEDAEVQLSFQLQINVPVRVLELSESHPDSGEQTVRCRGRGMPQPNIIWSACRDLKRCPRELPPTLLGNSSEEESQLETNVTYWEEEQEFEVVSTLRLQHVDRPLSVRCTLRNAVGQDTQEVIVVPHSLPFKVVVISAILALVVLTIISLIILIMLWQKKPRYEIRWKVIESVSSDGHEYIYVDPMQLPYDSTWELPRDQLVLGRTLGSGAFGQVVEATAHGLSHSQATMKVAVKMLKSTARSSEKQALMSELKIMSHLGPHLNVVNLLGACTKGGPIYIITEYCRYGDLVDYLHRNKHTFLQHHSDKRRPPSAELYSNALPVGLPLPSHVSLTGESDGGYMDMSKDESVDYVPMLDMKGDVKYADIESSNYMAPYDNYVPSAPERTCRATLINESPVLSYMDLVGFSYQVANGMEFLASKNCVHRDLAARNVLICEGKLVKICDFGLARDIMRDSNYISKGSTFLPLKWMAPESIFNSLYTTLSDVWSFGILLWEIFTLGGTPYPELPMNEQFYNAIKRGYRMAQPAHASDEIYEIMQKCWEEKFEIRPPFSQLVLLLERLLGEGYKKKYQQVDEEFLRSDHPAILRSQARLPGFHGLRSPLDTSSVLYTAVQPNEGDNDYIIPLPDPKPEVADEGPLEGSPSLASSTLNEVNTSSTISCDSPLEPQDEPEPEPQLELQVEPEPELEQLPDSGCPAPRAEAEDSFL
Sequence of Hepatocyte growth factor receptor (P08581 whole entry): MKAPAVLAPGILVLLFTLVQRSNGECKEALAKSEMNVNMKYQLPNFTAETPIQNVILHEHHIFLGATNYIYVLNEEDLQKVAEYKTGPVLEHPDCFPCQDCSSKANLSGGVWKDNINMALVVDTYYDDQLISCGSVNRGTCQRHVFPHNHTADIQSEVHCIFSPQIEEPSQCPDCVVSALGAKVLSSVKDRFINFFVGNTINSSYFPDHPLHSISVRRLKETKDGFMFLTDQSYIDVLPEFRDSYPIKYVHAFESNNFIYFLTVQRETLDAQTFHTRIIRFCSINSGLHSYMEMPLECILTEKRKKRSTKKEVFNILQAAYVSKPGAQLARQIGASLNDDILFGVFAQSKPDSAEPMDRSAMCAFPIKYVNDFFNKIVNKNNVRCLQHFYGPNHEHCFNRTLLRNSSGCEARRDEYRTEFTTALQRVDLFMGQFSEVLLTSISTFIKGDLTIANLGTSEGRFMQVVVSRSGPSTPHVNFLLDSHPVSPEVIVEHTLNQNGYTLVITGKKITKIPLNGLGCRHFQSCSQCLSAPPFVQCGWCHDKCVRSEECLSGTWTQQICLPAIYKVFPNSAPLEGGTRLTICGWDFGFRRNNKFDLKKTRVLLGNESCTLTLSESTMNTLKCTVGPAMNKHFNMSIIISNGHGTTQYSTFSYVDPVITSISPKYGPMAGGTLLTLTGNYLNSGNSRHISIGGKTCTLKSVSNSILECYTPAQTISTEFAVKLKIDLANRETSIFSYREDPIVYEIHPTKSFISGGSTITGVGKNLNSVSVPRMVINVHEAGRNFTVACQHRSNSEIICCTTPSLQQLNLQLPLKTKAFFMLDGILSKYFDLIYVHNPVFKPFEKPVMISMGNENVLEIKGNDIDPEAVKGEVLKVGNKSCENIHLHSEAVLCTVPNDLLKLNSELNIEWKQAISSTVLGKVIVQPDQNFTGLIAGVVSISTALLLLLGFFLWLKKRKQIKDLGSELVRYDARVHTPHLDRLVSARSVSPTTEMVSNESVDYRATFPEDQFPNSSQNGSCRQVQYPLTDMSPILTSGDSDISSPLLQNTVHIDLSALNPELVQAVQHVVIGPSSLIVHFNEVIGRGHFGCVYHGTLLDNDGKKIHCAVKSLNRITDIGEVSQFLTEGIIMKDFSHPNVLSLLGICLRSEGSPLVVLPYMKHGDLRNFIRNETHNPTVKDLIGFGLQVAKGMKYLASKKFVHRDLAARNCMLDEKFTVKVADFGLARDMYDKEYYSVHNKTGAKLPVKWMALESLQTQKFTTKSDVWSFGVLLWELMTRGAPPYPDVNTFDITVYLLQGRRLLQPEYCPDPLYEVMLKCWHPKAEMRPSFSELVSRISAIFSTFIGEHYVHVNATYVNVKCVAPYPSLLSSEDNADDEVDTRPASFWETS

Row | IC50 [1] [nM] | IC50 [3] [nM] | IC50 [4] [nM] | IC50 [5] [nM] | IC50 [6] [nM] | Compound | IC50 (HT-29) [nM] | IC50 (A549) [nM] | IC50 (MCF7) [nM] | IC50 [2] [nM]
1 | 1.68 | 2.06 | 4.57 | 86.2 | 325 | O=C(Nc1ccc(Oc2ccnc3[nH]ccc23)c(F)c1)c1nnn(-c2ccc(F)cc2)c1C(F)(F)F | 29 | 82 | 110 | 1520
2 | – | – | – | – | – | O=C(Nc1ccc(Oc2ccnc3[nH]ccc23)c(F)c1)c1nnn(-c2ccccc2F)c1C(F)(F)F | 73 | 190 | 280 | 2130
3 | – | – | – | – | – | Cc1c(C(=O)Nc2ccc(Oc3ccnc4[nH]ccc34)c(F)c2)nnn1-c1ccc(F)cc1 | 120 | 150 | 170 | 4350
4 | – | – | – | – | – | COc1ccc(-n2nnc(C(=O)Nc3ccc(Oc4ccnc5[nH]ccc45)cc3)c2C(F)(F)F)cc1 | 290 | 460 | 580 | 4850
5 | – | – | – | – | – | O=C(Nc1ccc(Oc2ccnc3[nH]ccc23)cc1)c1nnn(-c2ccc(Cl)c(C(F)(F)F)c2)c1C(F)(F)F | 1530 | 2340 | – | –
6 | – | – | – | – | – | Cc1c(C(=O)Nc2ccc(Oc3ccnc4[nH]ccc34)cc2)nnn1-c1ccc(F)c(Cl)c1 | 2180 | 980 | 6310 | 12600
7 | – | – | – | – | – | Cc1c(C(=O)Nc2ccc(Oc3ccnc4[nH]ccc34)c(F)c2)nnn1-c1ccccc1 | 290 | 360 | 350 | 2340
8 | – | – | – | – | – | Cc1c(C(=O)Nc2ccc(Oc3ccnc4[nH]ccc34)c(F)c2)nnn1-c1ccc(F)c(Cl)c1 | 1060 | 730 | – | –
9 | – | – | – | – | – | O=C(Nc1ccc(Oc2ccnc3[nH]ccc23)cc1)c1nnn(-c2ccc(F)cc2)c1C(F)(F)F | 93 | 180 | 210 | 2830
10 | – | – | – | – | – | O=C(Nc1ccc(Oc2ccnc3[nH]ccc23)cc1)c1nnn(-c2ccccc2F)c1C(F)(F)F | 120 | 210 | 290 | 3690
11 | – | – | – | – | – | O=C(Nc1ccc(Oc2ccnc3[nH]ccc23)c(F)c1)c1nnn(-c2ccccc2)c1C(F)(F)F | 91 | 220 | 1150 | 2320
12 | – | – | – | – | – | COc1ccc(-n2nnc(C(=O)Nc3ccc(Oc4ccnc5[nH]ccc45)c(F)c3)c2C(F)(F)F)cc1 | 290 | 360 | 510 | 1850
13 | – | – | – | – | – | Cc1c(C(=O)Nc2ccc(Oc3ccnc4[nH]ccc34)c(F)c2)nnn1-c1ccccc1F | 180 | 390 | 420 | 3240
14 | – | – | – | – | – | O=C(Nc1ccc(Oc2ccnc3[nH]ccc23)cc1)c1nnn(-c2ccccc2)c1C(F)(F)F | 190 | 290 | 260 | 3570
15 | – | – | – | – | – | COc1ccc(-n2nnc(C(=O)Nc3ccc(Oc4ccnc5[nH]ccc45)c(F)c3)c2C)cc1 | 590 | 710 | – | –
16 | – | – | – | – | – | O=C(Nc1ccc(Oc2ccnc3[nH]ccc23)c(F)c1)c1nnn(-c2ccc(F)c(F)c2)c1C(F)(F)F | 320 | 350 | 590 | 2480
17 | – | – | – | – | – | Cc1c(C(=O)Nc2ccc(Oc3ccnc4[nH]ccc34)cc2)nnn1-c1ccccc1F | 360 | 320 | 280 | 3450
18 | – | – | – | – | – | Cc1c(C(=O)Nc2ccc(Oc3ccnc4[nH]ccc34)c(F)c2)nnn1-c1ccc(Cl)c(C(F)(F)F)c1 | 1120 | 2370 | – | –
19 | – | – | – | – | – | COc1ccc(-n2nnc(C(=O)Nc3ccc(Oc4ccnc5[nH]ccc45)cc3)c2C)cc1 | 1160 | 2420 | – | –
20 | – | – | – | – | – | Cc1c(C(=O)Nc2ccc(Oc3ccnc4[nH]ccc34)cc2)nnn1-c1ccc(F)cc1 | 180 | 220 | 390 | 3450
21 | – | – | – | – | – | O=C(Nc1ccc(Oc2ccnc3[nH]ccc23)cc1)c1nnn(-c2ccc(F)c(Cl)c2)c1C(F)(F)F | 1020 | 1120 | – | –
22 | – | – | – | – | – | O=C(Nc1ccc(Oc2ccnc3[nH]ccc23)c(F)c1)c1nnn(-c2ccc(F)c(Cl)c2)c1C(F)(F)F | 630 | 820 | – | –
23 | – | – | – | – | – | Cc1c(C(=O)Nc2ccc(Oc3ccnc4[nH]ccc34)cc2)nnn1-c1ccccc1 | 350 | 420 | 320 | 7260
24 | – | – | – | – | – | O=C(Nc1ccc(Oc2ccnc3[nH]ccc23)cc1)c1nnn(-c2ccc(F)c(F)c2)c1C(F)(F)F | 520 | 790 | 690 | 7310
25 | – | – | – | – | – | O=C(Nc1ccc(Oc2ccnc3[nH]ccc23)c(F)c1)c1nnn(-c2ccc(Cl)c(C(F)(F)F)c2)c1C(F)(F)F | 1050 | 1290 | – | –
26 | – | – | – | – | – | Cc1c(C(=O)Nc2ccc(Oc3ccnc4[nH]ccc34)c(F)c2)nnn1-c1ccc(F)c(F)c1 | 610 | 570 | 820 | 6540
27 | – | – | – | – | – | Cc1c(C(=O)Nc2ccc(Oc3ccnc4[nH]ccc34)cc2)nnn1-c1ccc(F)c(F)c1 | 1070 | 2260 | – | –
28 | – | – | – | – | – | Cc1c(C(=O)Nc2ccc(Oc3ccnc4[nH]ccc34)cc2)nnn1-c1ccc(Cl)c(C(F)(F)F)c1 | 3290 | 2830 | 8410 | 10900
